Data reported in ChEMBL document CHEMBL3286242, “Design, synthesis and biological evaluation of arylcinnamide hybrid derivatives as novel anticancer agents” (Eur J Med Chem, 2014).
Activity calls are given as the source filed them. No cut-off for these calls is given here.

What was measured:
HeLa [1] = test: Cytotoxicity against human HeLa cells assessed as growth inhibition after 72 hrs by MTT assay; format: functional, cell-based
HT-29 = test: Cytotoxicity against human HT-29 cells assessed as growth inhibition after 72 hrs by MTT assay; format: functional, cell-based; settings: HT-29, 72 h
CCRF-CEM = test: Cytotoxicity against human CEM cells assessed as growth inhibition after 72 hrs by MTT assay; format: functional, cell-based
[2] = Cytotoxicity against human SEM cells assessed as growth inhibition after 72 hrs by MTT assay; format: functional, cell-based
MCF7 = test: Cytotoxicity against human MCF7 cells assessed as growth inhibition after 72 hrs by MTT assay; format: functional, cell-based; settings: MCF7, 72 h
LoVo = test: Resistance ratio of IC50 for human LoVo/DX cells to IC50 for human LoVo cells; format: functional
In short: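 Ratio of IC50 in resistant line to IC50 in parental line (CEMVbl-100/CEM; LoVoDoxo/LoVo), each IC50 from 72 h MTT dose–response curves, ≥3 independent experiments.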

Tubulin (Bos taurus) = Tubulin (Bos taurus) (UniProt Q6B856+Q862L2+Q862F3); test: Inhibition of bovine brain tubulin polymerization at 20 uM by turbidimetry
In short: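 Purified bovine brain tubulin (10 μM) preincubated with compound in glutamate buffer at 30 °C, cooled to 0 °C, GTP added, then warmed to 30 °C in cuvettes; assembly followed turbidimetrically; concentrations up to 20 μM.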

HeLa [3] = test: Induction of apoptosis in human HeLa cells assessed as increase in Bid protein expression at 1 uM after 24 hrs by Western blotting analysis; format: functional, cell-based
HeLa [4] = test: Induction of apoptosis in human HeLa cells at 0.62 to 5 uM after 24 to 48 hrs by Annexin V/FITC staining-based flow cytometry; format: functional, cell-based
In short: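 HeLa cells treated 24 or 48 h at indicated concentrations, then stained with annexin-V-FITC plus PI; flow cytometry with 488 nm excitation, 525 and 585 nm emission; live, early/late apoptotic and necrotic populations distinguished; means of three independent experiments.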

HeLa [5] = test: Induction of apoptosis in human HeLa cells assessed as cell viability at 2.5 uM after 48 hrs by MTT assay in presence of reduced glutathione; format: functional, cell-based
In short: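 HeLa cells exposed to 2.5 μM compound for 48 h with scavengers (NAC 100 μM, GSH 1 mM or DTT 1 mM, among others); viability by MTT; means ± SEM of four independent experiments, Student's t-test.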

HeLa [6] = test: Induction of apoptosis in human HeLa cells assessed as caspase-3 activation at 1 to 2.5 uM by Western blotting analysis; format: functional, cell-based; settings: TDE = time-dependent effect
In short: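 HeLa cells treated at indicated concentrations and times; washed in cold PBS, lysed 30 min at 0 °C, cleared at 15 000 × g; 20 μg protein resolved on 7.5–15% gradient SDS-PAGE, blotted to PVDF, primary antibodies 2 h room temperature, peroxidase secondary 60 min, ECL detection; β-actin reprobe for loading.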

HeLa [7] = test: Induction of DNA damage in human HeLa cells assessed as increase in gammaH2A.X protein expression at 1 to 2.5 uM after 24 hrs by Western blotting analysis; format: functional, cell-based
HeLa [8] = test: Induction of apoptosis in human HeLa cells assessed as GSH depletion after 24 hrs by CMFDA staining-based flow cytometry; format: functional, cell-based
In short: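 HeLa cells treated 24 h with compound, alone or with 100 μM NAC; harvested and loaded with 5 μM CMFDA, 30 min at 37 °C; intracellular GSH read as CMFDA fluorescence by flow cytometry; means ± SEM.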

C=C(Br)C(=O)Nc1ccc(/C=C/C(=O)Nc2cc(OC)c(OC)c(OC)c2)cc1
IC50 (HeLa [1]): 490 nM
IC50 (HT-29): 3700 nM
IC50 (CCRF-CEM): 25 nM
IC50 [2]: 110 nM
IC50 (MCF7): 3000 nM
Ratio IC50 (LoVo): 0.6
inhibition (Tubulin (Bos taurus)): inactive
Activity (HeLa [3]): inactive
Activity (HeLa [4]): Active
Activity (HeLa [5]): inactive
Activity (HeLa [6]): tde
Activity (HeLa [7]): Active
Activity (HeLa [8]): Dose-dependent effect
